Published values collected from several papers.
Organism: Klebsiella pneumoniae
Read-out: microbial growth

SMILES	method	strain	time	setting	MIC
O=C(O)c1cn(C2CC2)c2cc(N3CCNCC3)c(F)cc2c1=O		DSM30104			≤ 0.03 µg/mL
CC1=NN(CNC(=O)c2ccccn2)C(=O)C1=NNn1c(-c2ccccc2)nc2ccccc2c1=O	broth dilution		24 h		52 µM
O=C(Nc1ccc(S(=O)(=O)c2nccs2)cc1)c1cc(N=Nc2nccs2)ccc1O	broth dilution				100 µg/mL
CC1(C)S[C@@H]2[C@H](NC(=O)COc3ccccc3)C(=O)N2[C@H]1C(=O)O	broth dilution	ATCC10031	18 h		4 µg/mL
NC1CCc2c1[nH]c1ccc(Cl)c(Cl)c21 (stereo not drawn)	broth dilution	ATCC10031			8 µg/mL
O=C(O)c1cn(C2CC2)c2cc(N3CCNCC3)c(F)cc2c1=O	broth dilution		24 h		0.57 µM
CO[C@@H]1[C@@H](OC(N)=O)[C@@H](O)[C@H](Oc2ccc3c(O)c(NC(=O)c4ccc(O)c(CC=C(C)C)c4)c(=O)oc3c2C)OC1(C)C	broth dilution	ATCC700603			160 µM
CCCCCC/C=C\CCCCCCCCCc1cc(O)cc(O)c1	broth dilution	ATCC10031			> 64 µg/mL
CN(C)[C@@H]1C(O)=C(C(N)=O)C(=O)[C@@]2(O)C(O)=C3C(=O)c4c(cc5ccc(-c6cccnc6)cc5c4O)C[C@H]3C[C@@H]12	broth dilution	ATCC13883			32 µg/mL
CC[C@H]1OC(=O)[C@H](C)C(=O)[C@H](C)[C@@H](O[C@@H]2O[C@H](C)C[C@H](N(C)C)[C@H]2O)[C@](C)(OC)C[C@@H](C)C(=O)[C@H](C)[C@H]2N(CCCCn3cnc(-c4cccnc4)c3)C(=O)O[C@]12C	broth dilution	ATCC700603			40 µM
NCC[C@H](O)C(=O)N[C@@H]1C[C@H](N)[C@@H](O[C@H]2O[C@H](CN)[C@@H](O)[C@H](O)[C@H]2O)[C@H](O)[C@H]1O[C@H]1O[C@H](CO)[C@@H](O)[C@H](N)[C@H]1O					1 µg/mL
CC1=NN(CNc2ccccc2[N+](=O)[O-])C(=O)C1=NNn1c(-c2ccccc2)nc2ccccc2c1=O	broth dilution		24 h		50.4 µM
CN(C)Cc1ccc2c(N(C)C)c3c(c(O)c2c1)C(=O)C1=C(O)[C@]2(O)C(=O)C(C(N)=O)=C(O)[C@@H](N(C)C)[C@@H]2C[C@@H]1C3	broth dilution	ATCC13883			4 µg/mL
O=C1NN=C(N=Cc2ccc(O)cc2O)C1=NNn1c(-c2ccccc2)nc2ccccc2c1=O	broth dilution		24 h		53.5 µM
NC1CCCCc2c1[nH]c1ccc(Br)cc21 (stereo not drawn)	broth dilution	ATCC10031			16 µg/mL
NC[C@H]1O[C@H](O[C@H]2[C@H](O)[C@@H](O[C@H]3O[C@H](CO)[C@@H](O)[C@H](N)[C@H]3O)[C@H](N)C[C@@H]2N)[C@H](N)C[C@@H]1O					0.5 to 1 µg/mL
CC(=O)O[C@H]1C[C@@]2(C)[C@@H](C[C@@H](O)[C@H]3[C@@]4(C)CC[C@@H](O)[C@@H](C)[C@@H]4CC[C@@]32C)/C1=C(\CCC=C(C)C)C(=O)O	broth dilution	ATCC700603			640 µM
CCCCCCC#Cc1cncc(-c2nnc(SCc3ccc([N+](=O)[O-])cc3)n2C)c1					≥ 20 µg/mL
NC1CCCCc2c1[nH]c1ccc(Cl)c(Cl)c21 (stereo not drawn)	broth dilution	ATCC10031			8 µg/mL
CCCCCCC#Cc1cncc(-c2nnc(SCc3ccc(Cl)cc3)n2C)c1					≥ 20 µg/mL

SMILES	method	strain	time	setting	MIC
Cc1c(CN(C)C(=O)/C=C/c2cnc3c(c2)CC(CCN)C(=O)N3)oc2ccccc12.Cl (stereo not drawn)	broth dilution	BAA2473			16 µg/mL
O=C(Nc1ccc([N+](=O)[O-])cc1F)c1ccccc1O	broth dilution	BAA1705			> 64 µg/mL
CNC(=O)c1cc(Oc2ccc(NC(=O)Nc3ccc(Cl)c(C(F)(F)F)c3)cc2)ccn1		DSM30104			> 100 µM
CN[C@H](CC(C)C)C(=O)N[C@H]1C(=O)N[C@@H](CC(N)=O)C(=O)N[C@H]2C(=O)N[C@H]3C(=O)N[C@H](C(=O)N[C@H](C(=O)O)c4cc(O)cc(O)c4-c4cc3ccc4O)[C@H](O)c3ccc(c(Cl)c3)Oc3cc2cc(c3O[C@@H]2O[C@H](CO)[C@@H](O)[C@H](O)[C@H]2O[C@H]2C[C@](C)(N)[C@H](O)[C@H](C)O2)Oc2ccc(cc2Cl)[C@H]1O	broth dilution	ATCC43816			> 128 µM
C=C[C@]1(C)C[C@@H](OC(=O)CS[C@@H]2C[C@H]3CC[C@@H](C2)N3C)[C@]2(C)[C@H](C)CC[C@]3(CCC(=O)[C@H]32)[C@@H](C)[C@@H]1O	broth dilution	ATCC700603			160 µM
O=C1NN=C(N=Cc2ccccc2)C1=NNn1c(-c2ccccc2)nc2ccccc2c1=O	broth dilution		24 h		114 µM
CC(C)(O/N=C(\C(=O)N[C@@H]1C(=O)N2C(C(=O)[O-])=C(C[n+]3ccccc3)CS[C@H]12)c1csc(N)n1)C(=O)O			18 h	clinical isolate	> 128 µg/mL
Cc1c(CN(C)C(=O)/C=C/c2cnc3c(c2)CCC(=O)N3)oc2ccccc12	broth dilution				> 32 µg/mL
CCCCCCC#Cc1cncc(-c2nnc(SCc3ccc(Cl)cc3)n2C2CC2)c1					≥ 20 µg/mL
C[C@@H](O)[C@H]1C(=O)N2C(C(=O)O)=C(S[C@@H]3CN[C@H](C(=O)N(C)C)C3)[C@H](C)[C@H]12	broth dilution	ATCC700603			0.63 µM
Cn1c(SCc2ccc(Cl)cc2)nnc1-c1cncc(C#Cc2ccccc2)c1					≥ 20 µg/mL
C[C@@H]1O[C@@H]1P(=O)(O)O	broth dilution	ATCC700603			80 µM
CN(C)[C@@H]1C(O)=C(C(N)=O)C(=O)[C@@]2(O)C(O)=C3C(=O)c4c(cc5ccc(-c6ccccc6)cc5c4O)C[C@H]3C[C@@H]12	broth dilution	ATCC13883			32 µg/mL
CO/N=C(\C(=O)N[C@@H]1C(=O)N2C(C(=O)[O-])=C(C[N+]3(C)CCCC3)CS[C@H]12)c1csc(N)n1	broth dilution	ATCC700603			1.3 µM
CN(C)[C@@H]1C(O)=C(C(N)=O)C(=O)[C@@]2(O)C(O)=C3C(=O)c4c(cc5ccc(CN6CCCCC6)cc5c4O)C[C@H]3C[C@@H]12	broth dilution	ATCC13883			4 µg/mL
CC1=NN(CNC(=O)c2ccccc2)C(=O)C1=NNn1c(-c2ccccc2)nc2ccccc2c1=O	broth dilution		24 h		51.9 µM
C/C(=C\C(=O)OCCCCCCCCC(=O)O)C[C@@H]1OC[C@H](C[C@@H]2O[C@H]2[C@@H](C)[C@H](C)O)[C@@H](O)[C@H]1O	broth dilution	ATCC700603			160 µM
CN(C)[C@@H]1C(O)=C(C(N)=O)C(=O)[C@@]2(O)C(O)=C3C(=O)c4c(cc5ccc(CN6CC(F)(F)C6)cc5c4O)C[C@H]3C[C@@H]12	broth dilution	ATCC13883			32 µg/mL
CC(C)Oc1c(NC(=O)c2ccc(NC(=O)c3ccc(NC(=O)[C@H](CC(N)=O)NC(=O)c4ccc(NC(=O)c5ccc(C#N)cn5)cc4)cc3)c(OC(C)C)c2O)ccc(C(=O)O)c1O		DSM30104			4 µg/mL
